Calls of active or inactive are those of the source. The rule behind the calls is not given here.
Legend:
[1] = biological target: Signal transducer and activator of transcription 3 (Homo sapiens) (UniProt P40763); assay: Inhibition of STAT3 transcriptional activity in human HeLa cells assessed as downregulation of c-Myc expression upto 80 uM after 24 hrs by western blot analysis; format: cell-based; settings: dose microM <=80, time […]
Outline: (§1)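 HeLa cells treated 24 h with a concentration series. Total cell lysates probed by Western blot with specific antibodies for the STAT3 target gene products cyclin D1, c-Myc and survivin.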

[2] = biological target: Signal transducer and activator of transcription 3 (Homo sapiens) (UniProt P40763); assay: Inhibition of STAT3 transcriptional activity in human HeLa cells assessed as downregulation of survivin expression upto 80 uM after 24 hrs by western blot analysis; format: cell-based; settings: dose microM <=80, time […]; outline: as §1
[3] = biological target: Signal transducer and activator of transcription 3 (Homo sapiens) (UniProt P40763); assay: Inhibition of STAT3 in human HeLa cells assessed as decrease in phosphorylation of STAT3 at Tyr705 after 1 hrs by Western blot analysis; format: cell-based; settings: dose microM <=80, time 1.0 hrs
Outline: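 HeLa cells were treated with graded doses for 1 h or 24 h. Total cell lysates were immunoblotted with specific antibodies against p-STAT3 (Tyr705), p-STAT3 (Ser727) and total STAT3.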

[4] = Apparent volume of distribution in Sprague-Dawley rat at 5 mg/kg, iv; format: ADME, organism-based; settings: in vivo
Outline: (§2)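 Rats, n = 3 per group, received a single dose either intragastrically (25 mg/kg) or intravenously (5 mg/kg). Plasma concentration–time curves were used to derive t1/2α, t1/2β, Vd/F, CL/F, AUC0–∞, Tmax and Cmax. Absolute oral bioavailability was calculated from the ig and iv data.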

HeLa [5] = assay: Induction of cell cycle arrest in human HeLa cells assessed as accumulation at G0/G1 phase at 40 uM measured after 24 hrs by flow cytometry analysis (reference value: 54.16%); format: functional
[6] = Cytotoxicity against human HeLa cells assessed as inhibition of cell viability at 10 uM measured after 48 hrs by MTT assay; format: cell-based; settings: read-out: INH
[7] = biological target: Tyrosine-protein kinase JAK2 (Homo sapiens) (UniProt O60674); assay: Inhibition of Jak2 phosphorylation at Tyr1007/1008 in human Hela cells upto 80 uM after 24 hrs by Western blot analysis; format: cell-based; settings: dose microM <=80, time […]
Tyrosine-protein kinase JAK2 (Homo sapiens), sequence (O60674 whole entry): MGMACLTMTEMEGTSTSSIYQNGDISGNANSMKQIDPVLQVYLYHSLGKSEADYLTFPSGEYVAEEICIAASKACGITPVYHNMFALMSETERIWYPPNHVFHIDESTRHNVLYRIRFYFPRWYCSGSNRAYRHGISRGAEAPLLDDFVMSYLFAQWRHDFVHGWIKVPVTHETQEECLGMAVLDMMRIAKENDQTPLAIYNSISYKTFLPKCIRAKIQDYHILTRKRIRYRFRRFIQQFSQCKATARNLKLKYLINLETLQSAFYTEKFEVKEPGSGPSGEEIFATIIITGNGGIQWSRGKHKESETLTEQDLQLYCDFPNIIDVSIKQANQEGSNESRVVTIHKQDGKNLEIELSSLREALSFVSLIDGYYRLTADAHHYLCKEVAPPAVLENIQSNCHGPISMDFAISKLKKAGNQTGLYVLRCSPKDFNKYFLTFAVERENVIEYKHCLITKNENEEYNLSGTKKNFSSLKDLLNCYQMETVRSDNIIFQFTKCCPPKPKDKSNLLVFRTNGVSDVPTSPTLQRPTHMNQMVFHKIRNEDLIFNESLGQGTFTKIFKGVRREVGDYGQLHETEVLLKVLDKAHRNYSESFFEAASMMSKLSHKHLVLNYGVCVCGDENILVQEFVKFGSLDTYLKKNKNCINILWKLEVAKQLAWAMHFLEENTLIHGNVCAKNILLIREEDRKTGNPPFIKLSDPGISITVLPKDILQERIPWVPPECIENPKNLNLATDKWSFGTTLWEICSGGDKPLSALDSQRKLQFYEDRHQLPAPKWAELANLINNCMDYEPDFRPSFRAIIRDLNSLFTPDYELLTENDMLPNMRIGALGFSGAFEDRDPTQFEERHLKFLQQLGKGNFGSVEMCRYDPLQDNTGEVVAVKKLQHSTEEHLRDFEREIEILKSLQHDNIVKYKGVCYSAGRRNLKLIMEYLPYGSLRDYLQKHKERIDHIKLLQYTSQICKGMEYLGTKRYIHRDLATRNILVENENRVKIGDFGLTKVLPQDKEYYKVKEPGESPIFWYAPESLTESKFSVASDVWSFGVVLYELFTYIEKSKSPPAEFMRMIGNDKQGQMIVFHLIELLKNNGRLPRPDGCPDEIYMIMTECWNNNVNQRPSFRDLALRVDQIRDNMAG

[8] = Antiproliferative activity against human A375 cells assessed as cell growth inhibition measured after 48 hrs by MTT assay; format: functional, cell-based; settings: A-375, 48 h
[9] = Half life in Sprague-Dawley rat at 25 mg/kg, IG; format: ADME, organism-based; settings: in vivo, po; outline: as §2
Caco-2 = assay: Antiproliferative activity against human Caco-2 cells assessed as cell growth inhibition measured after 48 hrs by MTT assay; format: functional, cell-based; settings: Caco-2, 48 h
HeLa [10] = assay: Induction of cell cycle arrest in human HeLa cells assessed as accumulation at S phase at 10 uM measured after 24 hrs by flow cytometry analysis (reference value: 34.04%); format: functional
HeLa [11] = assay: Cytotoxicity against human HeLa cells assessed as inhibition of cell viability measured after 48 hrs by MTT assay; format: functional, cell-based
Outline: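 Growth was read by MTT assay and IC50 taken from dose–response curves. Values are averages of three independent experiments.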

[12] = biological target: Signal transducer and activator of transcription 3 (Homo sapiens) (UniProt P40763); assay: Inhibition of STAT3 in human Hela cell lysate assessed as inhibition of protein and DNA interaction upto 200 uM incubated 30 mins by electrophoretic mobility shift assay; format: subcellular; settings: dose microM <=200, time 30.0 min
HeLa [13] = assay: Induction of apoptosis in human HeLa cells assessed as early apoptotic cells at 20 uM incubated for 24 hrs by Annexin V-FITC/PI staining based flow cytometry (reference value: 2.84%); format: functional
HeLa [14] = assay: Induction of apoptosis in human HeLa cells assessed as viable cells at 20 uM incubated for 24 hrs by Annexin V-FITC/PI staining based flow cytometry (reference value: 92.45%); format: functional; settings: read-out: Activity
HeLa [15] = assay: Induction of apoptosis in human HeLa cells assessed as necrotic cells at 40 uM incubated for 24 hrs by Annexin V-FITC/PI staining based flow cytometry (reference value: 0.02%); format: functional
[16] = AUC (0 to infinity) in Sprague-Dawley rat at 5 mg/kg, iv; format: ADME, organism-based; parameters: route intravenous, time infinity, dose 5 mg/kg; settings: in vivo; outline: as §2
HeLa [17] = assay: Induction of cell cycle arrest in human HeLa cells assessed as accumulation at G0/G1 phase at 10 uM measured after 24 hrs by flow cytometry analysis (reference value: 54.16%); format: functional
[18] = Cmax in Sprague-Dawley rat at 5 mg/kg, iv; format: ADME, organism-based; parameters: route intravenous, dose 5 mg/kg; settings: in vivo; outline: as §2
HeLa [19] = assay: Induction of apoptosis in human HeLa cells assessed as late apoptotic cells at 10 uM incubated for 24 hrs by Annexin V-FITC/PI staining based flow cytometry (reference value: 4.7%); format: functional
HeLa [20] = assay: Induction of apoptosis in human HeLa cells assessed as late apoptotic cells at 20 uM incubated for 24 hrs by Annexin V-FITC/PI staining based flow cytometry (reference value: 4.7%); format: functional
[21] = Cmax in Sprague-Dawley rat at 25 mg/kg, IG; format: ADME, organism-based; parameters: route […], dose 25 mg/kg; settings: in vivo, po; outline: as §2
HT-29 = assay: Antiproliferative activity against human HT29 cells assessed as cell growth inhibition measured after 48 hrs by MTT assay; format: functional, cell-based; settings: HT-29, 48 h
HeLa [22] = assay: Induction of apoptosis in human HeLa cells assessed as late apoptotic cells at 40 uM incubated for 24 hrs by Annexin V-FITC/PI staining based flow cytometry (reference value: 4.7%); format: functional
[23] = Elimination Half life in Sprague-Dawley rat at 25 mg/kg, IG; format: ADME, organism-based; settings: in vivo, po, read-out: beta t1/2 (converted); outline: as §2
[24] = biological target: Proto-oncogene tyrosine-protein kinase Src (Homo sapiens) (UniProt P12931); assay: Inhibition of Src phosphorylation at Tyr416 in human Hela cells upto 80 uM after 24 hrs by Western blot analysis; format: cell-based; settings: dose microM <=80, time […]
Proto-oncogene tyrosine-protein kinase Src (Homo sapiens), sequence (P12931 2-536 limits assumed): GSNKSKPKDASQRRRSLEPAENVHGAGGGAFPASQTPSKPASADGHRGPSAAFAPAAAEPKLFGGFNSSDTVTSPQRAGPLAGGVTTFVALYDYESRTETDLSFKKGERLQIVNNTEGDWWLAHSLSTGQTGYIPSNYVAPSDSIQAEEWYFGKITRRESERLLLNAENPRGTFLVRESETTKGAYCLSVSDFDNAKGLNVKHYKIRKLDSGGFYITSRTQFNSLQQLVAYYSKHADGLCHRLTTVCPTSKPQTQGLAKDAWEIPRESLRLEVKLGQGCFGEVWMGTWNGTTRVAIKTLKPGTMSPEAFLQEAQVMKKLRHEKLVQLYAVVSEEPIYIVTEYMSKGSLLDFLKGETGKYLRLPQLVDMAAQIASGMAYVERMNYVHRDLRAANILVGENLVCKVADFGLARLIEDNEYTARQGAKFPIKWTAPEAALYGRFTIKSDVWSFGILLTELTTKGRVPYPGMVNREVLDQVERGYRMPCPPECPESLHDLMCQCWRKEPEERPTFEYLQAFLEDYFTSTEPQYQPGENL

HeLa [25] = assay: Effect on Src level in human Hela cells upto 80 uM after 24 hrs by Western blot analysis; format: functional, cell-based; settings: dose microM <=80, time […]
HeLa [26] = assay: Induction of cell cycle arrest in human HeLa cells assessed as accumulation at G2/M phase at 20 uM measured after 24 hrs by flow cytometry analysis (reference value: 11.81%); format: functional
[27] = biological target: Signal transducer and activator of transcription 3 (Homo sapiens) (UniProt P40763); assay: Inhibition of STAT3 in human HeLa cells assessed as decrease in phosphorylation of STAT3 at Tyr705 upto 80 uM measured after 6 hrs by Western blot analysis; format: cell-based; settings: dose microM <=80, time 6.0 hrs
Outline: (§3)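 Time course in HeLa cells given 80 μM compound, sampled from 15 min onward through multiple hours; parallel runs at 20 and 40 μM. Total cell lysates Western blotted for p-STAT3 (Tyr705), p-STAT3 (Ser727) and total STAT3.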

[28] = biological target: Signal transducer and activator of transcription 3 (Homo sapiens) (UniProt P40763); assay: Inhibition of STAT3 in human HeLa cells assessed as decrease in phosphorylation of STAT3 at Tyr705 upto 80 uM measured 15 to 120 mins by Western blot analysis; format: cell-based; settings: dose microM <=80, time lower […], time upper […]; outline: as §3
HeLa [29] = assay: Antiproliferative activity against human HeLa cells assessed as cell growth inhibition measured after 48 hrs by MTT assay; format: functional, cell-based
Outline: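 Growth was read by MTT assay, and IC50 was taken from the dose–response curve. Values are averages of three independent experiments.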

[30] = biological target: Signal transducer and activator of transcription 3 (Homo sapiens) (UniProt P40763); assay: Inhibition of STAT3 in human HeLa cells assessed as decrease in phosphorylation of STAT3 at Tyr705 measured after 24 hrs by Western blot analysis; format: cell-based; settings: dose microM <=80, time […]
Outline: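 HeLa cells exposed 24 h to a range of compound doses. Total cell lysates immunoblotted with specific antibodies for p-STAT3 (Tyr705), p-STAT3 (Ser727) and total STAT3.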

Signal transducer and activator of transcription 3 (Homo sapiens), sequence (P40763 whole entry): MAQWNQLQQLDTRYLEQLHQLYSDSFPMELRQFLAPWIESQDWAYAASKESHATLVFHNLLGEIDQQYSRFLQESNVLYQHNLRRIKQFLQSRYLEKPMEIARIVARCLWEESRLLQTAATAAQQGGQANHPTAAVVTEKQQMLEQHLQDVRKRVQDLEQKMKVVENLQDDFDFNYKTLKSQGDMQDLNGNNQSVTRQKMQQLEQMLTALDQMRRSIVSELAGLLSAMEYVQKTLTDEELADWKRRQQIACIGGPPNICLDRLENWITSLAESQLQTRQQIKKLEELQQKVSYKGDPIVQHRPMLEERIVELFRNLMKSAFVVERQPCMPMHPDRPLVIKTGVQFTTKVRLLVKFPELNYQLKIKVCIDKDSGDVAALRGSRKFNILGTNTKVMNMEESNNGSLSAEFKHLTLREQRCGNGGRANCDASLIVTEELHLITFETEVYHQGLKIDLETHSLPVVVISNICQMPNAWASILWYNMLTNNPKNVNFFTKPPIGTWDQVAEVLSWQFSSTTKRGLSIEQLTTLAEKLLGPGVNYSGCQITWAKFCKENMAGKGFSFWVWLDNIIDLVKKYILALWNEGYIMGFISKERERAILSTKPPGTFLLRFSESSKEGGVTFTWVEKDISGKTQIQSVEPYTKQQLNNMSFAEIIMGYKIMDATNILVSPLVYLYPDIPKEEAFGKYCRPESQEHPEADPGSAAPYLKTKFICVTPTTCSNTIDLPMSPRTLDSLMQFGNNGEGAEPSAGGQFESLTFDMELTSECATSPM

In the case of CC(=O)Oc1ccccc1C(=O)Nc1ncc([N+](=O)[O-])s1 [NITAZOXANIDE], the inhibition [1] is reported as “Dose-dependent effect”, the inhibition [2] is reported as “Dose-dependent effect” and the inhibition [3] is reported as “Dose-dependent effect”. The Vd/F [4] was 0.08 L/kg, the Activity (HeLa [5]) was 70.64% and the cytotoxicity at 48 h, 10 µM [6] was 19.4%. The inhibition [7] was “inactive”, the IC50 [8] was 31.8 µM and the half-life [9] was 36 min. It also gave an IC50 (Caco-2) of 26.8 µM, an Activity (HeLa [10]) of 28.45% and an IC50 (HeLa [11]) of 35 µM. For the same molecule, the inhibition [12] was “inactive”, the Activity (HeLa [13]) was 4.49% and the viability at 20 µM (HeLa [14]) was 84.1%. For the same molecule, the Activity (HeLa [15]) was 0.06%, the AUC(0-inf) [16] was 11.2 µg·h/mL and the Activity (HeLa [17]) was 61.96%. For the same molecule, the Cmax [18] was 2.8 µg/mL, the Activity (HeLa [19]) was 5.32% and the Activity (HeLa [20]) was 11.4%. The Cmax [21] was 1 µg/mL, the IC50 (HT-29) was > 50 µM and the Activity (HeLa [22]) was 15.12%. For the same molecule, the half-life [23] was 48 min, the inhibition [24] was “inactive” and the Activity (HeLa [25]) was “inactive”. The Activity (HeLa [26]) was 8.27%, the inhibition [27] was “inactive” and the inhibition [28] was “inactive”. For the same molecule, the IC50 (HeLa [29]) was 35 µM and the inhibition [30] was “Dose-dependent effect”.

Source: ChEMBL document CHEMBL4706740, “Structure-Activity Study of Nitazoxanide Derivatives as Novel STAT3 Pathway Inhibitors” (ACS Med Chem Lett, 2021)
